Measurements reported in ChEMBL document CHEMBL5329183, “Naphthylthiazoles: a class of broad-spectrum antifungals” (RSC Med Chem, 2023).
In brackets after ≈: the same amount, converted by molar mass.

Key:
Vero = assay: Cytotoxicity against African green monkey Vero cells assessed as inhibition of cell viability at 16 ug/ml incubated for 2 hrs by MTS assay; format: toxicity, cell-based; details: chlorocebus sabaeus, dose 16 µg/ml
Cryptococcus neoformans [1] = assay: Antifungal activity against Cryptococcus neoformans NR 48771 assessed as inhibition of fungal growth incubated for 48 hrs by broth microdilution method; format: functional
Method in brief: (§1)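 Clinical isolate; CLSI broth microdilution over a range of concentrations (media listed: RPMI 1640, MOPS, YPD). MIC read as lowest concentration inhibiting growth by 50% after 48 h incubation at 35 °C.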

Pichia kudriavzevii [2] = assay: Antifungal activity against Candida krusei CAB 396420 assessed as inhibition of fungal growth incubated for 24 hrs by broth microdilution method; format: functional
Method in brief: (§2)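 Broth microdilution per CLSI guidelines against clinical isolates, incubated at 35 °C for 24 h (Candida, Aspergillus) or 48 h (Cryptococcus). MIC was the lowest concentration giving 50% growth inhibition.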

Cryptococcus neoformans [3] = assay: Antifungal activity against Cryptococcus neoformans NR 48773 assessed as inhibition of fungal growth incubated for 48 hrs by broth microdilution method; format: functional; method in brief: as §1
Candida albicans [4] = assay: Antifungal activity against Candida albicans NR 29448 assessed as inhibition of fungal growth incubated for 24 hrs by broth microdilution method; format: functional
Method in brief: (§3)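 Clinical isolate; CLSI broth microdilution over a range of concentrations (media listed: RPMI 1640, MOPS, YPD). MIC taken as lowest concentration giving 50% growth inhibition after 24 h at 35 °C.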

[Candida] auris [5] = Antifungal activity against Candida auris 383 assessed as inhibition of fungal growth incubated for 24 hrs by broth microdilution method; format: functional; details: Candidozyma auris; method in brief: as §3
Pichia kudriavzevii [6] = assay: Antifungal activity against Candida krusei ATCC 34135 assessed as inhibition of fungal growth incubated for 24 hrs by broth microdilution method; format: functional; method in brief: as §2
[7] = Antifungal activity against Cryptococcus gattii NR 43210 assessed as inhibition of fungal growth incubated for 48 hrs by broth microdilution method; format: functional, Cryptococcus gattii VGI; method in brief: as §2
[8] = Cytotoxicity against African green monkey Vero cells assessed as cell viability at 8 ug/ml incubated for 2 hrs by MTS assay; format: toxicity, cell-based; details: chlorocebus sabaeus, at 8 µg/mL, read-out: Activity
Method in brief: (§4)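 Vero cells were grown in MEM with 10% FBS, 1 mM sodium pyruvate and penicillin–streptomycin, then exposed to compounds for 2 h at 37 °C, 5% CO2, in triplicate. MTS was added for 3 h and OD490 read. Viability was expressed as % of DMSO-matched controls (mean ± SD).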

Cryptococcus neoformans [9] = assay: Antifungal activity against Cryptococcus neoformans NR 41300 assessed as inhibition of fungal growth incubated for 48 hrs by broth microdilution method; format: functional; method in brief: as §1
[10] = Antifungal activity against Cryptococcus gattii NR 43209 assessed as inhibition of fungal growth incubated for 48 hrs by broth microdilution method; format: functional, Cryptococcus gattii VGI; method in brief: as §2
Candida parapsilosis [11] = assay: Antifungal activity against Candida parapsilosis CAB 502638 assessed as inhibition of fungal growth incubated for 24 hrs by broth microdilution method; format: functional; details: Lodderomyces parapsilosis; method in brief: as §2
[Candida] auris [12] = Antifungal activity against Candida auris 381 assessed as inhibition of fungal growth incubated for 24 hrs by broth microdilution method; format: functional; details: Candidozyma auris; method in brief: as §3
Lactobacillus gasseri = assay: Antibacterial activity against Lactobacillus gasseri HM400 assessed as inhibition of bacterial growth; format: toxicity, organism-based
Candida albicans [13] = assay: Antifungal activity against Candida albicans ATCC 10231 assessed as inhibition of fungal growth incubated for 24 hrs by broth microdilution method; format: functional; method in brief: as §2
Cryptococcus neoformans [14] = assay: Antifungal activity against Cryptococcus neoformans NR 48767 assessed as inhibition of fungal growth incubated for 48 hrs by broth microdilution method; format: functional; method in brief: as §1
[Candida] auris [15] = Antifungal activity against Candida auris 382 assessed as inhibition of fungal growth incubated for 24 hrs by broth microdilution method; format: functional; details: Candidozyma auris; method in brief: as §3
[16] = Antifungal activity against Cryptococcus gattii NR 43216 assessed as inhibition of fungal growth incubated for 48 hrs by broth microdilution method; format: functional, Cryptococcus gattii VGI; method in brief: as §2
[17] = Antibacterial activity against Lactobacillus casei HM334 assessed as inhibition of bacterial growth; format: toxicity; details: lacticaseibacillus casei
[18] = Antibacterial activity against Lactobacillus crispatus HM370 assessed as inhibition of bacterial growth; format: toxicity
Candida albicans [19] = assay: Antifungal activity against wild type Candida albicans SC5314 assessed as inhibition of fungal growth; format: functional
[20] = Cytotoxicity against African green monkey Vero cells assessed as inhibition of cell viability incubated for 2 hrs by MTS assay; format: toxicity, cell-based; details: chlorocebus sabaeus; method in brief: as §4
Cryptococcus neoformans [21] = assay: Antifungal activity against Cryptococcus neoformans NR 41299 assessed as inhibition of fungal growth incubated for 48 hrs by broth microdilution method; format: functional; method in brief: as §1
Cryptococcus neoformans [22] = assay: Antifungal activity against Cryptococcus neoformans NR 41298 assessed as inhibition of fungal growth incubated for 48 hrs by broth microdilution method; format: functional; method in brief: as §1
Cryptococcus neoformans [23] = assay: Antifungal activity against Cryptococcus neoformans NR 48770 assessed as inhibition of fungal growth incubated for 48 hrs by broth microdilution method; format: functional; method in brief: as §1
Nakaseomyces glabratus [24] = assay: Antifungal activity against Candida glabrata ATCC 66032 assessed as inhibition of fungal growth incubated for 24 hrs by broth microdilution method; format: functional; method in brief: as §3
[25] = Antifungal activity against Cryptococcus gattii NR 43213 assessed as inhibition of fungal growth incubated for 48 hrs by broth microdilution method; format: functional, Cryptococcus gattii VGI; method in brief: as §2
[26] = Antifungal activity against Cryptococcus gattii NR 43214 assessed as inhibition of fungal growth incubated for 48 hrs by broth microdilution method; format: functional, Cryptococcus gattii VGI; method in brief: as §2
Nakaseomyces glabratus [27] = assay: Antifungal activity against Candida glabrata ATCC MYA2950 assessed as inhibition of fungal growth incubated for 24 hrs by broth microdilution method; format: functional; method in brief: as §3
Candida parapsilosis [28] = assay: Antifungal activity against Candida parapsilosis ATCC 22019 assessed as inhibition of fungal growth incubated for 24 hrs by broth microdilution method; format: functional; details: Lodderomyces parapsilosis; method in brief: as §3

SMILES: C[C@@H]1[C@H](O)[C@@H](C)/C=C/C=C/C=C/C=C/C=C/C=C/C=C/[C@H](O[C@@H]2O[C@H](C)[C@@H](O)[C@H](N)[C@@H]2O)C[C@@H]2O[C@](O)(C[C@@H](O)C[C@@H](O)[C@H](O)CC[C@@H](O)C[C@@H](O)CC(=O)O[C@H]1C)C[C@H](O)[C@H]2C(=O)O [AMPHOTERICIN B]
- Activity (Vero): Toxic
- MIC (Cryptococcus neoformans [1]): 1 µg/mL (≈ 1.08 µM)
- MIC (Pichia kudriavzevii [2]): 2 µg/mL (≈ 2.16 µM)
- MIC (Cryptococcus neoformans [3]): 1 µg/mL (≈ 1.08 µM)
- MIC (Candida albicans [4]): 1 µg/mL (≈ 1.08 µM)
- MIC ([Candida] auris [5]): 1 µg/mL (≈ 1.08 µM)
- MIC (Pichia kudriavzevii [6]): 2 µg/mL (≈ 2.16 µM)
- MIC [7]: 1 µg/mL (≈ 1.08 µM)
- viability at 2 h, 8 ug/ml [8]: 58%
- MIC (Cryptococcus neoformans [9]): 1 µg/mL (≈ 1.08 µM)
- MIC [10]: 1 µg/mL (≈ 1.08 µM)
- MIC (Candida parapsilosis [11]): 0.5 µg/mL (≈ 0.541 µM)
- MIC ([Candida] auris [12]): 0.5 µg/mL (≈ 0.541 µM)
- MIC (Lactobacillus gasseri): > 128 µg/mL
- MIC (Candida albicans [13]): 1 µg/mL (≈ 1.08 µM)
- MIC (Cryptococcus neoformans [14]): 1 µg/mL (≈ 1.08 µM)
- MIC ([Candida] auris [15]): 1 µg/mL (≈ 1.08 µM)
- MIC [16]: 1 µg/mL (≈ 1.08 µM)
- MIC [17]: > 128 µg/mL
- MIC [18]: > 128 µg/mL
- MIC (Candida albicans [19]): 1 µg/mL (≈ 1.08 µM)
- CC50 at 2 h [20]: ~8 µg/mL (≈ 8.66 µM)
- MIC (Cryptococcus neoformans [21]): 1 µg/mL (≈ 1.08 µM)
- MIC (Cryptococcus neoformans [22]): 1 µg/mL (≈ 1.08 µM)
- MIC (Cryptococcus neoformans [23]): 1 µg/mL (≈ 1.08 µM)
- MIC (Nakaseomyces glabratus [24]): 2 µg/mL (≈ 2.16 µM)
- MIC [25]: 1 µg/mL (≈ 1.08 µM)
- MIC [26]: 1 µg/mL (≈ 1.08 µM)
- MIC (Nakaseomyces glabratus [27]): 1 µg/mL (≈ 1.08 µM)
- MIC (Candida parapsilosis [28]): 0.5 µg/mL (≈ 0.541 µM)
